Compounds with a hit are over-represented: about 9.6% of the library has one in this group of screens.
APP 5UTR inh: APP translation inhibition. inhibition, % at 2 µM. SH-SY5Y APP 5'UTR-luciferase reporter, luminescence. 0.82% of 190,000 active;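 active means inhibition above a set limit, derived from the sample mean plus 3 SD, cut at about 45% in these data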
BaF3 parental: counter-screen for JAK2V617F inhibitors: parental Ba/F3 viability inhibitors; 1.1% of 220,000 active; inhibition, % at 5.6 µM; CellTiter-Glo ATP luminescence;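 active means inhibition above a per-campaign cutoff, the mean inhibition of all tested compounds plus 3 SD, cut at about 27% in these data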
bCat nuc transl: alters nuclear translocation of beta-catenin in HeLa cells | AID 1665 | 0.3% of 190,000 active | immunofluorescence imaging | nuclear translocation activity, % at 5 µM;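 active means nuclear translocation activity above 50% at 5 µM, with a well cell count of 50 or more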;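 further: per-cell ratio of nuclear to cytoplasmic median beta-catenin stain intensity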
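Test system: human HeLa cell line; Doses: 5 µM primary, 0.02–20 µM confirmation; Incubation: 24 h compound exposure, 37°C; Detection: beta-catenin immunofluorescence imaging with DAPI; Read-out: beta-catenin nuclear/cytoplasmic ratio, % activation.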
Ba/F3 V617F tox: loss of viability in JAK2V617F-driven Ba/F3 cells | Ba/F3 EpoR-JAK2V617F viability, ATP luminescence | inhibition, % at 5.6 µM | 1.1% of 220,000 active | AID 1446;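 active means inhibition above the campaign mean plus 3 SD over all tested compounds, cut at about 24% in these data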;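 further: cytokine-independent growth of Ba/F3 cells driven by EpoR plus mutant JAK2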
MT stabilize HCS: microtubule stabilizers in HeLa cells; HeLa tubulin immunostaining HCS, 24 h; share of cells brighter than vehicle mean+2SD; % tubulin-high responders, % at 10 µM; 0.83% of 200,000 active;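 active means plate Z-score above 3 for both tubulin-high and condensed-nucleus cell shares, with cell loss under 80%, at 10 µM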;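 further: anti alpha tubulin signal scored within the nucleus-defined area of each cell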
L major viab: reduces viability of Leishmania major promastigotes; resazurin fluorescence viability; inhibition, % at 10 µM; 9% of 200,000 active; AID 1063; in the data active means inhibition above about 50%;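 further: promastigotes grown with compound for 44 hours at 28 °C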
Hits are given with their value; - = inactive; . = not tested or not shown.

SMILES | APP 5UTR inh | BaF3 parental | bCat nuc transl | Ba/F3 V617F tox | MT stabilize HCS | L major viab
C=CCOCCN(C)C1=NS(=O)(=O)c2cc([N+](=O)[O-])ccc21 | - | - | - | - | - | 100.0
CCC(Sc1nc(-c2ccccc2)c(C#N)c(=O)[nH]1)C(=O)Nc1nnc(C)s1 (stereo not drawn) | - | - | - | - | - | -
O=C(NC1CCCCC1)C(=S)N1CCCC1 | - | - | - | - | - | -
CSCCC(NC(=O)COc1ccccc1)C(=O)O (stereo not drawn) | - | - | - | - | - | -
CSc1ccc(CN2CCC(CO)(Cc3ccc(Cl)cc3)CC2)cc1 | - | - | - | - | - | 87.0
O=C(COc1ccc(C2SCCS2)cc1)NNC(=O)C(Cl)Cl | . | - | - | - | . | .
COc1cc(/C=C(\C#N)C(=O)NCc2ccccc2)ccc1OCc1ccc(C(=O)O)cc1 | . | - | - | - | . | .
O=C(N/N=C/c1cc2cc3c(cc2nc1Cl)OCO3)c1ccncc1 | . | - | - | - | . | .
C=CCn1c(SCC(=O)Nc2ccc(C(=O)OCC)cc2)nnc1-c1sc(N)nc1C | - | - | - | - | - | 58
CCN1CCN(c2cc(C)nc(-c3ccccc3O)n2)CC1 | . | - | - | - | . | .
C/C(=N\NC(=O)c1ccccc1)c1ccc(-n2ccnc2)cc1 | - | - | - | - | - | -
O=C(NNC(=O)c1cc2cc(OC(F)(F)F)ccc2[nH]1)c1cccc(C(F)(F)F)c1 | . | - | - | - | . | .
CCOC(=O)c1ccc(NC(=S)NCCCN2CCCCC2)cc1 | - | - | - | - | - | -
CC(=O)Nc1ccc(S(=O)(=O)NC2=C(N3CCN(Cc4ccccc4)CC3)C(=O)c3ccccc3C2=O)cc1 | - | - | - | - | - | 99
CC(C)COC(=O)c1cc(-c2ccc(/C=N/n3cnnc3)o2)ccc1Cl | - | - | - | - | - | -
CC(C)N(CCNS(=O)(=O)c1ccc(Cl)cc1)C(C)C | - | - | . | - | - | 56.7
CC1(C)CC(NC(=O)C(=O)NCCc2ccccc2)CC(C)(C)N1 | . | - | - | - | . | .
O=C(NCc1ccccc1Cl)c1ccc(S(=O)(=O)Nc2cccc(C(F)(F)F)c2)cc1 | - | - | - | - | - | 61
CC1(C)Cc2nc3sc4c(=O)n(CC(=O)NCc5ccccc5)cnc4c3cc2CO1 | - | - | . | - | 34 | -
COc1ccc(CC2(C)OC(c3ccccc3)=NN2C(C)=O)cc1 (stereo not drawn) | - | - | - | - | - | 53
N#CC1=C2N=C(N)c3ccccc3N2C2=C(C(=O)CCC2)C1c1cccc(Cl)c1 (stereo not drawn) | - | - | - | - | - | 81
O=C(CSCc1cccc(Cl)c1)N1CCN(Cc2ccc3c(c2)OCO3)CC1 | - | - | - | - | - | 91
CCOC(=O)c1c(NC(=O)c2ccccc2)sc2c(O)c(CN(CC)CC)ccc12 | - | - | - | - | - | 100
CC(OCC(O)CNCC1COc2ccccc2O1)c1ccc(Cl)cc1 (stereo not drawn) | - | - | - | - | - | 90.7
Cc1nc2cc(N3CCN(C)CC3)c(NC(=O)Cc3ccccc3)cc2c(=O)n1Cc1ccccc1 | - | - | - | - | - | 89.2
SMILES | APP 5UTR inh | BaF3 parental | bCat nuc transl | Ba/F3 V617F tox | MT stabilize HCS | L major viab
COc1ccc(CN(C(=O)/C=C/C(=O)c2ccc(OC)cc2O)C(C(=O)NC2CCCCC2)c2ccncc2)cc1 (stereo not drawn) | - | - | - | - | - | 78
CN(C)C(=O)C12CCC(C)(c3nc4ccccc4nc31)C2(C)C (stereo not drawn) | - | - | - | - | - | -
O=C(NCc1ccc2c(c1)OCO2)c1ccc(S(=O)(=O)N2CCOCC2)cc1 | - | - | - | - | - | -
Cc1ccccc1CN1CCN(CC2CC3C=CC2C3)CC1 (stereo not drawn) | - | - | - | - | - | 87
COc1ccc(/C=N/NC(=O)c2[nH]c3ccc(Br)cc3c2-c2ccccc2)c(C(=O)O)c1OC | . | - | - | - | . | .
COc1ccc(CCNc2nc(-c3ccncc3)cs2)cc1OC | . | - | - | - | . | .
CC(=O)N1N=C(c2cccc([N+](=O)[O-])c2)OC1c1cccc(Br)c1 (stereo not drawn) | - | - | 66 | - | 24 | -
CCOc1ccc2nc(NC(=O)c3ccccn3)sc2c1 | . | - | - | - | . | .

Assay outcomes as filed in PubChem BioAssay.
